Cl transport mod: KCC2 (human) Cl- transport modulation | B-score of Tl+ flux slope (higher = more flux/activation; lower = inhibition) at 10 µM | AID 1456 | KCC2 cells, thallium flux FluoZin-2 fluorescence | 2.2% of 190,000 active;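 active means thallium flux slope and its plate-corrected score both differing from the plate sample mean at a set confidence after two filtering rounds, in either direction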;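 further: slope of fluorescence scaled to starting intensity during 10 to 20 s after thallium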
ROMK primary: modulates human ROMK potassium channel activity; P48048; 2% of 130,000 active; Tet-inducible ROMK, thallium flux fluorescence; actives lie on both sides; AID 1918; B-score at 10 µM;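 active means signal ratio slope over the read window, or its plate-corrected B-score, at least 3 SD from the plate mean, either direction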;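 further: B-score of the F/F0 ratio slope over 7 to 12 s after thallium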
Target sequence (P48048 whole entry, looked up): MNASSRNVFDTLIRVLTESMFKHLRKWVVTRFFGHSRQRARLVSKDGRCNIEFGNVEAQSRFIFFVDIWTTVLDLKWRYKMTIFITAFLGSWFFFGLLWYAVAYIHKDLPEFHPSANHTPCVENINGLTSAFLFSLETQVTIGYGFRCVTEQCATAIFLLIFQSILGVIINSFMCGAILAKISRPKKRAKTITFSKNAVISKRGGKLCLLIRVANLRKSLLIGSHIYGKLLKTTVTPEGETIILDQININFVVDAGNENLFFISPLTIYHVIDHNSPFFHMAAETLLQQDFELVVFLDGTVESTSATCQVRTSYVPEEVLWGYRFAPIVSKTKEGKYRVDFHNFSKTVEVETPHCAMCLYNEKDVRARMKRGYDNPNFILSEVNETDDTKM
Diaphorase inh: diaphorase inhibition or chemical oxidation counter-screen; diaphorase resazurin-to-resorufin fluorescence, NADH, 16 min; bacterial (C. kluyveri) enzyme, not human; inhibition, % at 20 µM; 0.69% of 190,000 active;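 active means primary screen inhibition at 20 µM above a set limit, cut at about 50% in these data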;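 further: plate controls were DMSO with full reaction for no effect and wells lacking NADH for full effect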
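System: Bacterial diaphorase enzyme (C. kluyveri) | Incubation: 16-min room-temperature incubation before reading | Benchmarks: No-NADH positive control and DMSO neutral control | Measured by: Resorufin fluorescence 544/590 nm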
WT yeast gro inh: growth inhibition of WT yeast, mitochondrial fusion screen | mitochondrial fusion phenotypic screen, WT strain | inhibition, % at 10 µM | 2.1% of 190,000 active | AID 1362; in the data active means inhibition above about 58%; tested in S. cerevisiae
L major viab: reduces viability of Leishmania major promastigotes; AID 1063; 9% of 200,000 active; resazurin fluorescence viability; inhibition, % at 10 µM; in the data active means inhibition above about 50%;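 further: promastigotes grown with compound for 44 hours at 28 °C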
Diaphorase act: activates diaphorase or chemically reduces, flagging diaphorase assay artifacts | Diaphorase/resazurin coupled assay, resorufin fluorescence, 16 min; hits give high values; 1 = vehicle wells, 0 = NADH-free wells | activation factor at 20 µM | 0.005% of 190,000 active;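 active means diaphorase activity raised at least twofold by the compound at 20 µM; inactive means activation factor below 2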
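test system = bacterial diaphorase enzyme (C. kluyveri) | quantity = enzyme 0.07 U/mL final | reagent = NADH substrate 0.114 mM plus resazurin dye 0.1 mM, final | incubation = 16 min enzyme reaction, ambient temperature | buffer or medium = HEPES pH 7.4 buffer with MgCl2 and Tween 20 | signal = fluorescence of resorufin, 544 nm excitation, 590 nm emission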
The depositor's hits bear a star; i = inactive; nt = no result shown. Rows were chosen to be rich in hits. Some 12% of all compounds tested hit in one or more screens of this group.

SMILES | Cl transport mod | ROMK primary | Diaphorase inh | WT yeast gro inh | L major viab | Diaphorase act
O=C(NC(=S)NCCN1CCOCC1)c1ccccc1Cl | 0.82 | nt | -1 | 8 | 58* | 1
Cc1ccc(NC(=O)c2ccc([N+](=O)[O-])o2)cc1S(=O)(=O)N1CCOCC1 | 0.0071 | -0.46 | 3 | 1 | 99* | 1
Nc1cc2nn(-c3ccccc3)nc2cc1Cl | 1.2 | 2.3 | 81* | 6 | -2 | 0.2
O=S(=O)(Nc1ccccn1)c1cccs1 | -0.016 | 0.76 | 16 | -5 | 3 | 0.8
COc1ccc(NC(=S)N=Nc2c(O)[nH]c3ccccc23)cc1 | 5 | nt | nt | nt | nt | nt
CC(C)=CCC/C(C)=C/COc1ccc2ccc(=O)oc2c1 | 0.47 | nt | 22 | 61* | -13 | 0.8
COc1ccc(Cl)cc1NC(=O)c1ccco1 | nt | nt | 5 | 4 | 64* | 0.9
COc1ccc(/C=C/CN2CCN(Cc3cccc(OC)c3)C(CCO)C2)cc1 (stereo not given) | -0.63 | 0.0024 | 2 | 7 | 93* | 1
CCOC(=O)C(C)Oc1ccc(OCc2ccccc2)cc1 (stereo not given) | -0.92 | 0.81 | 11 | 13 | -9 | 0.9
CCc1ccc(OCCOCC(O)CNC(C)CC)cc1 (stereo not given) | -0.77 | -0.68 | 2 | 11 | 41 | 1
O=C(Cc1ccc(Cl)cc1Cl)NCC1(N2CCOCC2)CCCCC1 | 0.35 | -0.58 | 22 | 4 | 9 | 0.8
CCC(=O)NC(=S)Nc1cccc(NC(=O)c2ccc(Cl)cc2Cl)c1 | nt | nt | 13 | -10 | -6 | 0.9
CCn1cc([N+](=O)[O-])c(C(=O)N2N=C(c3ccc4ccccc4c3)CC2c2ccccc2O)n1 (stereo not given) | -0.19 | -0.064 | 20 | 10 | 31 | 0.8
Cc1ccc(-c2nc3ncccc3o2)cc1NC(=O)c1cccs1 | nt | 0.85 | 22 | -4 | 95* | 0.8
CCN1CCN(c2cc(C)c3cc(NC(=O)c4cccs4)ccc3n2)CC1 | -0.52 | nt | nt | nt | nt | nt
O=C(/C=C/Nc1ccc(F)cc1)c1ccc(Oc2ncccn2)cc1 | nt | nt | 6 | 7 | -3 | 0.9
O=C(Nc1ncccn1)c1cc(-c2cccc(Br)c2)nc2ccccc12 | -0.022 | 0.099 | 29 | 34 | 83* | 0.7
CCOc1ccccc1Cn1c(=O)sc2ccccc21 | -1.1 | 0.29 | 15 | 19 | 16 | 0.8
CN1CCN(CC(=O)N(Cc2c(C#N)c3ccccc3n2C)c2ccccc2)CC1 | 0.24 | 0.5 | 17 | -14 | 100* | 0.8
COc1ccccc1NC(=O)CN(c1ccc(C23CC4CC(CC(C4)C2)C3)cc1)S(C)(=O)=O | nt | 1.3 | 15 | 53 | 79* | 0.9
Oc1ccc(Br)cc1-c1nc2cnccn2c1NC1CCCCC1 | -0.0078 | 0.66 | 22 | 47 | 85* | 0.8
O=C(CN(C(=O)c1ccccc1Cl)N1C(=O)C2C3C=CC(C3)C2C1=O)c1cccs1 (stereo not given) | -0.41 | nt | 18 | -4 | -1 | 0.8
O=S(=O)(NC1CCc2ccccc21)c1ccc(S(=O)(=O)N2CCCC2)cc1 (stereo not given) | -0.86 | -0.53 | 11 | -11 | 72* | 0.9
Cc1ccc(OCC(=O)c2cc(C)n(C)c2C)c([N+](=O)[O-])n1 | -0.11 | nt | 24 | 6 | 53* | 0.8
CN(C)S(=O)(=O)c1ccc(NC(=O)CN2CCC(Cc3ccccc3)CC2)cc1 | -1 | -0.051 | 11 | 12 | 76* | 0.9
SMILES | Cl transport mod | ROMK primary | Diaphorase inh | WT yeast gro inh | L major viab | Diaphorase act
Cc1cc(Cl)ccc1NC(=S)NCC(C)C | 0.19 | 0.26 | 18 | 7 | 7 | 0.8
CCCNCc1cc(Cl)c(OCC)c(Cl)c1 | 0.32 | -1 | 6 | -20 | -2 | 0.9
Cn1c(=O)c(NC2CCCCC2)c2c3c(cccc31)C(=O)c1ccccc1-2 | i | nt | 44 | 59* | 13 | 0.6
c1ccc(C(c2ccccc2)c2noc(CN3CCN(CC4CC4)CC3)n2)cc1 | 0.4 | -0.15 | 7 | -8 | 55* | 0.9
Cc1ccc(-c2cc3c(nn2)-c2ccccc2C3=O)cc1 | nt | nt | nt | 52 | nt | nt
Clc1ccc(-c2nc(NCCCN3CCOCC3)c3ccccc3n2)cc1 | 0.013 | nt | nt | nt | nt | nt
Cc1nn(-c2ccccc2)c(N2CCCC2)c1/C=N/NC(=O)c1cc(-c2cccnc2)nc2ccccc12 | -0.0019 | nt | 20 | 0 | 29 | 0.8
CC(=O)c1cccc(NC(=O)C=C(C)C)c1 | -0.13 | nt | 7 | 12 | 98* | 0.9
CCOC(=O)c1ccc(NC(=O)C(C)N2C(=O)c3ccccc3C2=O)cc1 (stereo not given) | nt | -0.28 | 9 | 15 | -6 | 0.9
COc1cc(NC(=O)C2=C(N3CCOCC3)/C(=C\c3ccc(Cl)cc3Cl)CC2)cc(OC)c1OC | -0.6 | -0.41 | 23 | 11 | 97* | 0.8
CCN(CC)C(=O)C1CCN(CC2CC=CCC2)CC1 (stereo not given) | 1.5 | nt | 9 | -11 | 84* | 0.9
Cc1cccc(C(=O)O/N=C/c2ccc(Br)cc2)c1 | -0.078 | nt | 13 | 60* | -6 | 0.9
COc1ccc(C(C(=O)NCC2CCCO2)N(C(=O)CNC(=O)c2cccs2)c2ccc(C(C)=O)cc2)cc1OC (stereo not given) | -0.27 | -0.45 | -9 | 6 | -2 | 1.1
Clc1ccc(Nc2ncn[nH]2)c(Cl)c1 | -0.96 | -1.4 | 1 | 20 | -11 | 1
COc1cc(/C=C/C(=O)OCC(=O)N2CCN(S(=O)(=O)c3ccc(C)cc3C)CC2)ccc1O | 1.2 | nt | 21 | -24 | 98* | 0.8
O=C(Cn1cc(C(F)(F)F)ccc1=O)N/N=C/c1ccc(Cl)c(Cl)c1 | -0.035 | nt | 20 | 3 | 4 | 0.8
O=C(NCc1ccccn1)c1cn(CCc2ccccc2)nn1 | nt | 0.53 | 12 | -13 | 6 | 0.9
COc1ccc(-c2csc(Nc3ccccc3)[n+]2CC(O)c2ccc([N+](=O)[O-])cc2)cc1 (stereo not given) | -0.44 | nt | nt | nt | nt | nt
O=C(CSCc1c(Cl)cccc1Cl)Nc1ccc2c(c1)OCCO2 | -1.2 | -2.1 | 21 | 16 | 7 | 0.8
Cc1cc(C)c2nc(C(F)(F)F)nc(NCCCN3CCOCC3)c2c1 | nt | -0.42 | 4 | 65 | 95* | 1
COC(=O)c1ccc(NC(=O)CCN2C(=O)CSC2=O)cc1 | -1 | 0.5 | 19 | -7 | -7 | 0.8
CCOC(=O)c1c(CN2CCN(CCO)CC2)n(C)c2cc(Br)c(OC)cc12 | nt | -1.5 | -2 | 12 | 54* | 1
COC(=O)c1ccc(OC(=O)CCN2C(=O)C3CCCCC3C2=O)cc1 (stereo not given) | 0.49 | -0.15 | 10 | 6 | -5 | 0.9
COCCN1CCn2c(nc3cc([N+](=O)[O-])ccc32)C1 | 0.076 | nt | nt | nt | nt | nt
Cc1ccc(C(C)C)c(OCCCN2C(=O)NC(C)(C)C2=O)c1 | -0.086 | -0.39 | 11 | 12 | 6 | 0.9
COC(=O)c1ccc(NC(=O)Cc2ccc(C)cc2)cc1 | -0.21 | 0.57 | -14 | -14 | 65* | 1.1
